We go through 27 compounds from ChEMBL document CHEMBL2434820, “Design, synthesis, and biological evaluation of novel 2-ethyl-5-phenylthiazole-4-carboxamide derivatives as protein tyrosine phosphatase 1B inhibitors with improved cellular efficacy” (Eur J Med Chem, 2013).

Calls of active or inactive are those of the source. The calls are words filed in the database; no cut-off is given here. A value given as a limit tells only on which side of the number the result lay.

Test [1] concerns the target T1, Tyrosine-protein phosphatase non-receptor type 1 (Homo sapiens) (UniProt P18031).
T1 sequence (whole entry): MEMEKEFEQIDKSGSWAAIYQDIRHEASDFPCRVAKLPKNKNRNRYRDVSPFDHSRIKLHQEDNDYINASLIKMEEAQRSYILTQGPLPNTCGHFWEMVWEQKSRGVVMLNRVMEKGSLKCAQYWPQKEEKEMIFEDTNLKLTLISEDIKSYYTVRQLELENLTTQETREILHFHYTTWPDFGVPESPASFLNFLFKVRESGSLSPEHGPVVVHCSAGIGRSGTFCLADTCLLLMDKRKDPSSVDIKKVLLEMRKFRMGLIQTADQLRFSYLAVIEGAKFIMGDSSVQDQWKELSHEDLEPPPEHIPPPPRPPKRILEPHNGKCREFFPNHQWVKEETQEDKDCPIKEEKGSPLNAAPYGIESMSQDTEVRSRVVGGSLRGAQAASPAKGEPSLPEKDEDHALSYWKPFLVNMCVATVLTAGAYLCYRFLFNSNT
The experiment in a line: Inhibition of PTP1B (unknown origin) expressed in CHO cells over-expressing human IR assessed as increase in insulin-mediated IR-beta phosphorylation preincubated for 2 hrs followed by insulin challenge for 10 mins by Western blotting analysis. Type of test: cell-based. In short, it runs like this: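 CHO cells overexpressing human IR, grown in Ham's F-12 with 10% FBS at 37 °C, 5% CO2. Cells were serum-starved 2 h, then exposed to compound for 2 h (0.2% DMSO vehicle; 1 mM sodium orthovanadate as positive control). They were then stimulated with 10 nM insulin for 10 min. Lysates were run on 8% SDS-PAGE and immunoblotted with anti-pTyr, using β-actin as the loading control.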
(A western blot detects proteins with antibodies after separation by electrophoresis.)

Test [2] concerns the target T2, Tyrosine-protein phosphatase non-receptor type 1 (Homo sapiens, UniProt P18031).
T2 sequence (P18031 whole entry): T1 sequence (whole entry)
Nature of the test: Inhibition of GST-tagged PTP1B (unknown origin) using pNPP as substrate measured for 2 mins by colorimetric analysis.

Test [3] has as its target Receptor-type tyrosine-protein phosphatase F (Homo sapiens, UniProt P10586). Nature of the test: Inhibition of LAR (unknown origin).
In test [4] the target is T3, M-phase inducer phosphatase 2 (Homo sapiens, UniProt P30305).
T3 sequence (P30305 whole entry): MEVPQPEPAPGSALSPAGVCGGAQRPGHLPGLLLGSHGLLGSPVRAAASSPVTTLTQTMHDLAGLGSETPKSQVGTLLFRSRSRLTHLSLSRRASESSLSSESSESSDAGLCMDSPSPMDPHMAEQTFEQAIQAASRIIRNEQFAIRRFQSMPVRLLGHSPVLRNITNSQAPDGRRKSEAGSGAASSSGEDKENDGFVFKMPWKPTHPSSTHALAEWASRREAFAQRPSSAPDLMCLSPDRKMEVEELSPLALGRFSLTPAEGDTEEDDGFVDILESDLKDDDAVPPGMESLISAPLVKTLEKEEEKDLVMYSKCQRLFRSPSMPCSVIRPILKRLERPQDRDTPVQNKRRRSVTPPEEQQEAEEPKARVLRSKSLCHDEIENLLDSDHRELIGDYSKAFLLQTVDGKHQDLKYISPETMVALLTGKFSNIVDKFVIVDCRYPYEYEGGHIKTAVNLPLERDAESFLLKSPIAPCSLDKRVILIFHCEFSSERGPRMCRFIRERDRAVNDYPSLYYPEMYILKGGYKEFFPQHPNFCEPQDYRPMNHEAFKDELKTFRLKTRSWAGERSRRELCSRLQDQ
Nature of the test: Inhibition of CDC25B (unknown origin).

Test [5] concerns the target T4, Tyrosine-protein phosphatase non-receptor type 2 (Homo sapiens, UniProt P17706).
T4 sequence (P17706 whole entry): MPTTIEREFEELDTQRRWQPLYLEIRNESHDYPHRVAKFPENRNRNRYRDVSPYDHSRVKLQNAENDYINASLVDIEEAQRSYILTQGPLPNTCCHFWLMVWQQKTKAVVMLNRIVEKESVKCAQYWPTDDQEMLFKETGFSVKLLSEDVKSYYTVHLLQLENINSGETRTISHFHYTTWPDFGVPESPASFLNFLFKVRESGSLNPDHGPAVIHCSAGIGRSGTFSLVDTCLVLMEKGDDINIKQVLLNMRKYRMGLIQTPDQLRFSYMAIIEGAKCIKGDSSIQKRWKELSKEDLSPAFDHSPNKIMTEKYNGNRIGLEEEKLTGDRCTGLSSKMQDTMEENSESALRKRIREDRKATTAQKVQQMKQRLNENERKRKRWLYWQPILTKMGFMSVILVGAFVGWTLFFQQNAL
Nature of the test: Inhibition of TCPTP (unknown origin).

In test [6] the target is Tyrosine-protein phosphatase non-receptor type 6 (Homo sapiens, UniProt P29350). Nature of the test: Inhibition of SHP-1 (unknown origin).
Test [7] has as its target T5, Tyrosine-protein phosphatase non-receptor type 11 (Homo sapiens, UniProt Q06124).
T5 sequence (Q06124 whole entry): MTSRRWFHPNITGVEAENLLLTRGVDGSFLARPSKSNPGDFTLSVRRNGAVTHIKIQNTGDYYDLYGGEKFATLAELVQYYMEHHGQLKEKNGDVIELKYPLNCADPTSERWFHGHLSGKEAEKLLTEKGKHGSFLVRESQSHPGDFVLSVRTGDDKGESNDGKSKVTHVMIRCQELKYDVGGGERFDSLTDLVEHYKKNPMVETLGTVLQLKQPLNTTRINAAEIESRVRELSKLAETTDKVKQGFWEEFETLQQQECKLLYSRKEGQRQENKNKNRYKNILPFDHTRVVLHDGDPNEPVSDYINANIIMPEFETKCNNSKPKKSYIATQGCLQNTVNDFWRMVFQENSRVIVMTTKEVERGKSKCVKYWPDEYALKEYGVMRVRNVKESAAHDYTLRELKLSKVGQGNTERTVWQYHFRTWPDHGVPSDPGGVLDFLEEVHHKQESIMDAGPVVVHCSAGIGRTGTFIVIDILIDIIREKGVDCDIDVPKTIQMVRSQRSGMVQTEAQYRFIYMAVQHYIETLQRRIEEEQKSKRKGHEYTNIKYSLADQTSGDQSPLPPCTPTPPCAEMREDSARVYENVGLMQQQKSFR
Nature of the test: Inhibition of SHP-2 (unknown origin).

A further test is filed under the species Homo sapiens. Nature of the test: Selectivity ratio of IC50 for TCPTP (unknown origin) to IC50 for GST-tagged PTP1B (unknown origin).
For test [8], the target named is T1, Tyrosine-protein phosphatase non-receptor type 1 (Homo sapiens). Particulars: CHO, 1.25 to 10 uM.

Sequence of Receptor-type tyrosine-protein phosphatase F (P10586 whole entry): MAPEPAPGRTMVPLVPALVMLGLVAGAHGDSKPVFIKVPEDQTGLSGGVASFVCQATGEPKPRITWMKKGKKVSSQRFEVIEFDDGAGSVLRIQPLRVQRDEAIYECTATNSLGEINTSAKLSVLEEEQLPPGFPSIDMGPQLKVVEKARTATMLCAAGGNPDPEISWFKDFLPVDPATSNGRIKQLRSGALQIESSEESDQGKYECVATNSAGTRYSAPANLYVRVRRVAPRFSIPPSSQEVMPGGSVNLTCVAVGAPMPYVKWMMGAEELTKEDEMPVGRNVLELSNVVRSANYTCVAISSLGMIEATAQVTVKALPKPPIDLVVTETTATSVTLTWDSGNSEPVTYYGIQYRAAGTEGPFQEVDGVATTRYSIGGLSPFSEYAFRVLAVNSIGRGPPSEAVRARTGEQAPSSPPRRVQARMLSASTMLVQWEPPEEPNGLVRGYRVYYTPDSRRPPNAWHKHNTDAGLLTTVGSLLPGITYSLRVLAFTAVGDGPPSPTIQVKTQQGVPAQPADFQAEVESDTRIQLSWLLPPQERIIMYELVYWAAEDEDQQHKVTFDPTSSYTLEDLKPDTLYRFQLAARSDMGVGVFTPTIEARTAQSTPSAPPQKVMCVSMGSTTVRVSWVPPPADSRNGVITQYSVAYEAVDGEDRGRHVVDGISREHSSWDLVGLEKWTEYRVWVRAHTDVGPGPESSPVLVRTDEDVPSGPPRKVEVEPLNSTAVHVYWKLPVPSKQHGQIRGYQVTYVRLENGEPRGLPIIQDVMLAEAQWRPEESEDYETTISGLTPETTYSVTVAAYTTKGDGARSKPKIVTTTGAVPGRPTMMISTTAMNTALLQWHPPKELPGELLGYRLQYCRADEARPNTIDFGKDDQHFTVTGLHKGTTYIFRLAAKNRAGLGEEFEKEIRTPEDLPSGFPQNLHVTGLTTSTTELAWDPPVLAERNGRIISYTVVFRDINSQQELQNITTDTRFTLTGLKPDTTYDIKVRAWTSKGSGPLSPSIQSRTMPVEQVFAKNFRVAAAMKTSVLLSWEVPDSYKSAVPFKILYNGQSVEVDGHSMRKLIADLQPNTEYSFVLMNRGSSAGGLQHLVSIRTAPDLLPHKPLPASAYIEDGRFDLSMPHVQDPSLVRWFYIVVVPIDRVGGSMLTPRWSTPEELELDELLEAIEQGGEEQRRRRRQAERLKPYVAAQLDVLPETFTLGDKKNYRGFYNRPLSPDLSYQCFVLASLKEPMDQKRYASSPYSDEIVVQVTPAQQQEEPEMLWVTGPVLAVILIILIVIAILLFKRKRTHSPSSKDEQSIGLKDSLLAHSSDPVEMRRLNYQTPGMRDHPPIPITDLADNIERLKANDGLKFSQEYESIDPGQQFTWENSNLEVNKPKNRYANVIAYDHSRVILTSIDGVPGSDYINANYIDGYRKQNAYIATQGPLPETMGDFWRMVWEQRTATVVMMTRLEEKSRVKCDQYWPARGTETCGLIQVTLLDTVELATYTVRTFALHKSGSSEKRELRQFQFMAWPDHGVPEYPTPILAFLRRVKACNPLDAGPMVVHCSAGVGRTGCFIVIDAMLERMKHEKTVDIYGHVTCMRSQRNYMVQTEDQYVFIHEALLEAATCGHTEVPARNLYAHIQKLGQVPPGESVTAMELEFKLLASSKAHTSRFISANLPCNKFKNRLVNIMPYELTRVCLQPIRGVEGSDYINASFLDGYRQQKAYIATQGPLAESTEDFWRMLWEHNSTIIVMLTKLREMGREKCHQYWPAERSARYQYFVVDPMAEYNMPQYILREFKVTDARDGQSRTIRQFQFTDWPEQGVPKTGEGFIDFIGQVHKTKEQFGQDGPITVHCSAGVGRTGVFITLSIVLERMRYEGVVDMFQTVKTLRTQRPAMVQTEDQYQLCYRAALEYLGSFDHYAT
Sequence of Tyrosine-protein phosphatase non-receptor type 6 (P29350 whole entry): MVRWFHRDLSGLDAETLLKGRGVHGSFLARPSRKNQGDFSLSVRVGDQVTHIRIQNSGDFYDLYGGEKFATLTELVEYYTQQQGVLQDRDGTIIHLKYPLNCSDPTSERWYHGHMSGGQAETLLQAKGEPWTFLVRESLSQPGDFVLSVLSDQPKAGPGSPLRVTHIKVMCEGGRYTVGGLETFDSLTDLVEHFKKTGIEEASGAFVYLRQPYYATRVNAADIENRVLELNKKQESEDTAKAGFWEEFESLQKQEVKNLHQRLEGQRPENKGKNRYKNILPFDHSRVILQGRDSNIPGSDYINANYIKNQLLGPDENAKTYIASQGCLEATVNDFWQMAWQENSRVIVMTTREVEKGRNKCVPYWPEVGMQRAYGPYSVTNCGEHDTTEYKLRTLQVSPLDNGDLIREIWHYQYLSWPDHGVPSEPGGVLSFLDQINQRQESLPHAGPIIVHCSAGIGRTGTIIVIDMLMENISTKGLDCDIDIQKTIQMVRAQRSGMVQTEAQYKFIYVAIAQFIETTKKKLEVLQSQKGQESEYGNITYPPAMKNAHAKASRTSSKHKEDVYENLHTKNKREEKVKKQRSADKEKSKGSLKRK

As to `CCOC(=O)/C(C)=C\C(C)=C\c1nc([C@H](Cc2ccc(OCc3ccccc3)cc2)NC(=O)C2CCCCC2)sc1-c1ccccc1`, in [1], the inhibition entry is “inactive”. For the same compound, the IC50 (in general, the concentration that gives 50% inhibition) in test [2] turned out to be 8.44 µM.
Taken in the same sequence, the figures for `CCOC(=O)/C(C)=C\C(C)=C\c1nc([C@H](Cc2ccc(OCc3ccccc3)cc2)NC(=O)C2CCCCC2)sc1C` were “inactive” and 13.5 µM.
In turn, `COC(=O)c1ccc(NC(=O)c2csc([C@H](Cc3ccc(OCc4ccccc4)cc3)NC(=O)C3CCCCC3)n2)cc1` returned an IC50 in test [2] of 4.42 µM.
Still for that read-out and setting: under `O=C(O)c1ccc(NC(=O)c2csc([C@H](Cc3ccc(OCc4ccccc4)cc3)NC(=O)C3CCCCC3)n2)cc1` stands 4.88 µM; under `COC(=O)c1cccc(NC(=O)c2nc([C@H](Cc3ccc(OCc4ccccc4)cc3)NC(=O)C3CCCCC3)sc2-c2ccccc2)c1`, 3.79 µM; under `O=C(CCc1c[nH]c2ccccc12)N[C@@H](Cc1ccc(OCc2ccccc2)cc1)c1nc(C(=O)Nc2ccc(C(=O)O)c(F)c2)c(-c2ccccc2)s1`, 2.56 µM.
For the compound `O=C(CCc1c[nH]c2ccccc12)N[C@@H](Cc1ccc(OCc2ccccc2)cc1)c1nc(C(=O)Nc2cccc(C(=O)O)c2)c(-c2ccccc2)s1`, the IC50 was greater than 20 µM in test [3]; 7.37 µM in test [4]; 3.38 µM in test [5]; 7.53 µM in [6]; 5.3 µM in test [7]; 1.01 µM in [2]. The inhibition entry in [1] is “Dose-dependent effect”. The Ratio IC50 in the test filed under Homo sapiens was 3.3.
`COC(=O)c1cccc(NC(=O)c2csc([C@H](Cc3ccc(OCc4ccccc4)cc3)NC(=O)C3CCCCC3)n2)c1`: the IC50 in test [2] was determined as 10.6 µM.
Still for that read-out and setting: then `O=C(CCc1c[nH]c2ccccc12)N[C@@H](Cc1ccc(OCc2ccccc2)cc1)c1nc(C(=O)Nc2ccc(C(=O)O)cc2F)c(-c2ccccc2)s1`, with 0.77 µM.
In [2], `O=C(O)c1cccc(NC(=O)c2csc([C@H](Cc3ccc(OCc4ccccc4)cc3)NC(=O)C3CCCCC3)n2)c1` had an IC50 of 6 µM.
Take `O=C(O)c1cccc(NC(=O)c2nc([C@H](Cc3ccc(OCc4ccccc4)cc3)NC(=O)C3CCCCC3)sc2-c2ccccc2)c1`: the IC50 in test [3] was greater than 20 µM; in test [4], 2.51 µM; in test [5], 3.97 µM; in test [6], 6.93 µM; in test [7], 11.7 µM; in test [2], 1.17 µM. In the test filed under Homo sapiens, the Ratio IC50 was 3.4.
As to `O=C(CCc1c[nH]c2ccccc12)N[C@@H](Cc1ccc(OCc2ccccc2)cc1)c1nc(C(=O)Nc2cc(Cl)ccc2C(=O)O)c(-c2ccccc2)s1`, in test [2], the IC50 is 0.71 µM.
The same measure, in the same setting: under `O=C(CCc1c[nH]c2ccccc12)N[C@@H](Cc1ccc(OCc2ccccc2)cc1)c1nc(C(=O)Nc2cc(Br)ccc2C(=O)O)c(-c2ccccc2)s1` stands 1.18 µM; under `O=C(CCc1c[nH]c2ccccc12)N[C@@H](Cc1ccc(OCc2ccccc2)cc1)c1nc(C(=O)Nc2ccc(C(=O)O)cc2)c(-c2ccccc2)s1`, 2.28 µM.
`C/C(=C/C(C)=C/c1nc([C@H](Cc2ccc(OCc3ccccc3)cc2)NC(=O)C2CCCCC2)sc1-c1ccccc1)C(=O)O`: in test [2], half-maximal inhibition (IC50) required 10.9 µM. The inhibition result in [8] was “Active”.
In the case of `O=C(CCc1c[nH]c2ccccc12)N[C@@H](Cc1ccc(OCc2ccccc2)cc1)c1nc(C(=O)Nc2ccc(F)cc2C(=O)O)c(-c2ccccc2)s1`, the IC50 in test [2] was 2.82 µM.
In the case of `CCOC(=O)/C(C)=C\C(C)=C\c1nc([C@H](Cc2ccc(OCc3ccccc3)cc2)NC(=O)C2CCCCC2)sc1CC(C)C`, in [1], the inhibition entry is “inactive”. The compound also displayed an IC50 in test [2] of 9.54 µM.
With `O=C(CCc1c[nH]c2ccccc12)N[C@@H](Cc1ccc(OCc2ccccc2)cc1)c1nc(C(=O)Nc2cc(C(=O)O)ccc2F)c(-c2ccccc2)s1`, the IC50 in [3] was greater than 20 µM; in test [4], 9.74 µM; in test [5], 3.98 µM; in [6] it was 10.6 µM; in test [7], 10.1 µM; in test [2] it was 1.12 µM. Further, the Ratio IC50 in the test filed under Homo sapiens turned out to be 3.6.
As for `CCOC(=O)/C(C)=C\C(C)=C\c1csc([C@H](Cc2ccc(OCc3ccccc3)cc2)NC(=O)C2CCCCC2)n1`, in test [1], the inhibition result is “inactive”.
Take `O=C(CCc1c[nH]c2ccccc12)N[C@@H](Cc1ccc(OCc2ccccc2)cc1)c1nc(C(=O)Nc2ccccc2C(=O)O)c(-c2ccccc2)s1`: inhibition in test [2] was half-maximal at 5.56 µM (IC50).
Same read-out and setting: then `O=C(CCc1c[nH]c2ccccc12)N[C@@H](Cc1ccc(OCc2ccccc2)cc1)c1nc(C(=O)Nc2ccc(F)c(C(=O)O)c2)c(-c2ccccc2)s1`, with 1.62 µM.
In the case of `C/C(=C/C(C)=C/c1csc([C@H](Cc2ccc(OCc3ccccc3)cc2)NC(=O)C2CCCCC2)n1)C(=O)O`, the inhibition result in test [1] was “inactive”. The compound further came in with an IC50 in test [2] of 14.7 µM.
Take `O=C(CCc1c[nH]c2ccccc12)N[C@@H](Cc1ccc(OCc2ccccc2)cc1)c1nc(C(=O)Nc2cccc(F)c2C(=O)O)c(-c2ccccc2)s1`: the half-maximal inhibitory concentration (IC50) in test [2] is 4.18 µM.
Still for that read-out and setting: then `COC(=O)c1ccccc1NC(=O)c1csc([C@H](Cc2ccc(OCc3ccccc3)cc2)NC(=O)C2CCCCC2)n1`, with 8.79 µM; and `COC(=O)c1cccc(NC(=O)c2nc([C@H](Cc3ccc(OCc4ccccc4)cc3)NC(=O)CCc3c[nH]c4ccccc34)sc2-c2ccccc2)c1`, with 2.68 µM; and `O=C(Nc1ccccc1C(=O)O)c1csc([C@H](Cc2ccc(OCc3ccccc3)cc2)NC(=O)C2CCCCC2)n1`, with 8.12 µM.
In the case of `O=C(CCc1c[nH]c2ccccc12)N[C@@H](Cc1ccc(OCc2ccccc2)cc1)c1nc(C(=O)Nc2ccc(Cl)c(C(=O)O)c2)c(-c2ccccc2)s1`, the IC50 in test [3] was greater than 20 µM; in [4], 4.94 µM; in test [5], 3.36 µM; in test [6], 8.79 µM; in test [7], 6.79 µM; in [2], 1.42 µM. Further, the Ratio IC50 in the test filed under Homo sapiens was determined as 2.4.
